The results in this text go back to publication PMC12004261 (RSC Medicinal Chemistry, 2025).

Series [1] in a line: Total-body PET imaging study. The series is classed as in vivo, rhesus macaque. The conditions noted are these: rhesus monkey.
The target in series [2] is PSP brain tissue homogenates (Homo sapiens, UniProt P10636). Briefly: Saturation binding assay of [^3H]M503-1619 in PSP brain tissue homogenates. An outline of the steps:
(§1)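 Frozen brain homogenate in pH 7.0 PBS, diluted to a final 100 μg tissue per mL. Contained ~1 nM tritiated test compound plus 0.2–1000 nM unlabelled compound and 0.25% DMSO (final). Incubated 60 min at room temperature, GF/B filtration, three PBS washes, scintillation counting after standing overnight. Nondisplaceable binding set with ~1 μM unlabelled compound; bound corrected for diluted specific activity. KD from Scatchard slope, Bmax from x-intercept; at least triplicate.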

Series [3] addresses PD brain tissue homogenates (Homo sapiens, UniProt P37840). Briefly: Saturation binding assay of [^3H]M503-1619 in PD brain tissue homogenates. An outline of the steps:
as §1

The target of series [4] is CBD brain tissue homogenates (Homo sapiens, UniProt P10636). Briefly: Saturation binding assay of [^3H]M503-1619 in CBD brain tissue homogenates. The procedure, abridged:
as §1

The nature of series [5]: Radiometabolite study of venous blood plasma. The series is classed as in vivo, rhesus monkey. Conditions: 7.5 min post-injection. The procedure, abridged: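 Plasma from a 26-year-old male rhesus macaque was sampled during a PET scan after IV injection of 105 MBq of the 11C-labelled test compound. The animal was anaesthetised with ketamine/dexmedetomidine and maintained on isoflurane. Venous blood was spun 5 min at 3000g and the plasma deproteinised with acetonitrile 1:1. Reverse-phase C18 HPLC used 65% 0.1 M ammonium formate/35% acetonitrile at 1.2 mL min−1. An in-line radio-detector measured parent fraction by standard retention time.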

The nature of series [6]: Brain PET imaging study. The series is classed as in vivo, cynomolgus macaque. The conditions noted are these: cynomolgus monkey. An outline of the steps: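 Male cynomolgus macaque (8.5 kg), ketamine 10–20 mg kg−1 induction, kept on 40% N2O/60% O2 with 1.0–1.5% isoflurane. After a positioning scan and a 45 min transmission scan for attenuation, ~350 MBq of the 11C-labelled test compound was given by limb-vein catheter. Two-hour dynamic scan, filtered back projection with corrections, co-registration to a monkey MRI template, whole-brain VOI. SUV normalised to body weight and injected dose.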

The target of series [7] is synthetic α-Syn fibrils (Homo sapiens, UniProt P37840). Briefly: Saturation binding assay of [^3H]M503-1619 in α-Syn fibrils.
Series [8] addresses AD brain tissue homogenates. Description: Saturation binding assay of [^3H]M503-1619 in AD brain tissue homogenates. Details: species or system human. Conditions: AD tissue (n = 4), mean ± SD. The procedure, abridged:
as §1

The target of series [9] is α-Syn (Lewy bodies in PD, GCIs in MSA) (Homo sapiens, UniProt P37840). Briefly: Nuclear emulsion. The series is classed as binding. The conditions noted are these: 5 nM and 15 nM, listed as [^3H]M503-1619. The procedure, abridged: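 Fresh-frozen PD and MSA cryosections (16 μm) were quenched for lipofuscin with TrueBlack in 70% EtOH and immunostained for pS129 α-Syn. Sections were incubated with 5 or 15 nM tritiated test compound in 30 mM Tris–HCl pH 7.4 for 2 h at 37 °C, then given graded Tris/ethanol washes. Emulsion-dipped slides were exposed 4 days in the dark and developed. Silver grains were imaged by brightfield alongside fluorescence.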

Entries after “also recorded” stand apart in the source; their conditions may differ.

Sequence of PSP brain tissue homogenates (P10636 561-698 limits assumed): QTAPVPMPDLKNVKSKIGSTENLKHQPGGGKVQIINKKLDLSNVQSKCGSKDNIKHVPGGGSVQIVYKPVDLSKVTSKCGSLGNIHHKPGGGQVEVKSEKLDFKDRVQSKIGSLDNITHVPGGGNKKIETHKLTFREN
Sequence of CBD brain tissue homogenates (P10636 561-708 limits assumed): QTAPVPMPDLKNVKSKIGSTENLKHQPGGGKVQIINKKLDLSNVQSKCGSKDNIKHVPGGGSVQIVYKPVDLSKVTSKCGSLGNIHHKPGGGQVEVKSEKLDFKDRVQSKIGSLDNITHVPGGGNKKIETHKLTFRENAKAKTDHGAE

Broadly, the Kd is the equilibrium constant for the complex coming apart. For `COc1ccc(NC(=O)c2cnc(N3CCN(c4ccccn4)CC3)nc2N)cc1` [M503-1619, 4-Amino-N-(4-methoxyphenyl)-2-(4-(pyridin-2-yl)piperazin-1-yl)pyrimidine-5-carboxamide], the “Time of peak uptake of the whole brain” value in [1] and in series [6] was 2 to 3 min each time. Besides, the “Whole brain peak to 60 min ratio” value in [1] and in [6] was 3.2 throughout. The “Peak uptake of the whole brain, standardized uptake value (SUV)” value came to 2.5 in series [1] (whole brain) and 2.3 in series [6] (whole brain). Moreover, the Kd in [2] was found to be 55 ± 3 nM; in [3] it was 2.5 ± 0.3 nM; in series [4], 94 ± 13 nM; in series [7], 4.4 ± 1 nM; in [8], 37 ± 2 nM. Further, the “Bmax” value in series [2] (PSP tissue (n = 4)) came out at 399 ± 24 nM; in [3] (PD tissue (n = 4)), 59 ± 10 nM; in series [4] (CBD tissue (n = 3)) it was 540 ± 130 nM; in series [7] (α-Syn fibrils (n = 4)), 1156 ± 112 nM. Besides, the Selectivity vs. tau in [3] (α-Syn vs. tau) is on record as 10–20 fold. Moreover, in series [5], the “Parent (%)” value is recorded as 57%. Further, the “High-resolution autoradiography: binding to GCIs” value in [9] (MSA brain tissue sections) is recorded as “not to GCIs present in MSA; also recorded: not on GCIs in MSA brain”. Further, in series [9] (PD brain tissue sections), the “High-resolution autoradiography: binding to Lewy bodies” value was “target engagement of [^3H]M503-1619 to Lewy bodies in PD brain; also recorded: accumulation of silver grains on Lewy bodies in PD”.
